In ChEMBL document CHEMBL1141259, “Cytotoxic ent-kauranoids from the medicinal plant Isodon xerophilus” (J Nat Prod, 2007):
pIC50: −log10 of the molar value.

Assays:
Assay type in all cases: functional, cell-based
[1] = test system: K562; assay: Cytotoxicity against human K562 cells after 48 hrs; settings: K562, 48 h
Summary of the method: (§1)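 Human lines obtained from Shanghai Cell Bank and kept in RPMI1640 with hormone-free 15% heat-inactivated FBS, 2 mM glutamine, 100 U/mL penicillin G and 100 µg/mL streptomycin. Seeded in 96-well plates at 5 × 10^4 cells/mL (K562) or 4 × 10^4 cells/mL (MKN45, HepG2). Exposed to compounds for 48 h, then viability was read by CCK-8 at 450 and 650 nm. IC50 is from triplicate experiments.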

[2] = test system: MKN-45; assay: Cytotoxicity against human MKN45 cells after 48 hrs; settings: MKN-45, 48 h; summary of the method: as §1
[3] = test system: HepG2; assay: Cytotoxicity against human HepG2 cells after 48 hrs; settings: HepG2, 48 h; summary of the method: as §1

Row | Structure (SMILES) | pIC50 [1] | pIC50 [2] | pIC50 [3]
1 | C=C1C(=O)[C@]23[C@H](O)[C@H]1C[C@H](OC(C)=O)[C@H]2[C@]12CCCC(C)(C)[C@H]1[C@H](O)[C@]3(O)OC2 [XEROPHILUSIN K] | 5.85 | 5.25 | 5.66
2 | C=C1C(=O)[C@]23[C@H](O)[C@H]1CC[C@H]2[C@]12CCC[C@@](C)(CO)[C@H]1[C@H](O)[C@]3(O)OC2 [XEROPHILUSIN IV] | < 5.00 | < 5.00 | < 5.00
3 | CC(=O)O[C@H]1C[C@H]2C3=C(O[C@]4(CC3)C(=O)[C@@]35[C@@H]6O[C@H]7O[C@@]3(O)[C@@H](O)[C@@H]3C(C)(C)CCC[C@@]73[C@@H]5[C@@H](OC(C)=O)C[C@H]64)[C@@]34[C@@H]2O[C@H]2O[C@@]3(O)[C@@H](O)[C@@H]3C(C)(C)CCC[C@]23[C@H]14 [enanderinanin J] | < 5.00 | < 5.00 | < 5.00
4 | C=C1C(=O)[C@@]23[C@@H]4OC5O[C@@]2(O)[C@@H](O)[C@@H]2C(C)(C)CC[C@@H](O)[C@]52[C@@H]3CC[C@@H]14 [PONICIDIN] | 5.89 | < 5.00 | 6.02
5 | C=C1C(=O)[C@@]23[C@@H]4O[C@H]5O[C@@]2(O)[C@@H](O)[C@@H]2C(C)(C)CCC[C@]52[C@@H]3[C@@H](OC(C)=O)C[C@@H]14 [XEROPHILUSIN A] | 5.80 | < 5.00 | < 5.00
6 | C=C1C(=O)[C@]23[C@H](O)[C@H]1CC[C@H]2[C@@]12CO[C@@]3(O)[C@@H](O)[C@@H]1[C@](C)(COC(C)=O)CC[C@H]2O [xerophilusin G] | < 5.00 | < 5.00 | < 5.00
7 | COC[C@@H]1C(=O)[C@]23[C@H](O)[C@H]1C[C@H](OC(C)=O)[C@H]2[C@]12CCCC(C)(C)[C@H]1[C@H](O)[C@]3(O)OC2 [XEROPHILUSIN X1] | 5.82 | 5.41 | 5.72
8 | C=C1C(=O)[C@]23C[C@H]1CC[C@H]2[C@@]12CO[C@@]3(O)[C@@H](O)[C@@H]1[C@](C)(COC(C)=O)[C@@H](O)C[C@H]2O [MAOECRYSTAL I] | < 5.00 | 5.89 | < 5.00
9 | C=C1C(=O)[C@]23[C@H](O)[C@H]1C[C@H](O)[C@H]2[C@@]12CO[C@@]3(O)[C@@H](O)[C@@H]1[C@](C)(COC(C)=O)CC[C@H]2O [XEROPHILUSIN VI] | < 5.00 | < 5.00 | < 5.00
10 | C=C1C(=O)[C@]23[C@H](O)[C@H]1C[C@H](OC(C)=O)[C@H]2[C@]12CCCC(C)(C)[C@H]1[C@H](O)[C@]3(O)O[C@@H]2OC [XEROPHILUSIN XII] | 5.44 | 5.68 | 5.31
11 | C=C1C(=O)[C@]23[C@H](O)[C@H]1CC[C@H]2[C@@]12CCC[C@@]4(C)CO[C@H]1O[C@@]3(O)[C@@H](O)[C@H]42 [XEROPHILUSIN D] | 5.05 | 5.41 | 5.38
12 | C=C1[C@@H]2C[C@H](OC(C)=O)[C@H]3[C@]45CCCC(C)(C)[C@H]4[C@H](OC(C)=O)[C@](O)(OC5)[C@]3([C@@H]2O)[C@H]1O [XEROPHILUSIN X] | < 5.00 | < 5.00 | < 5.00
13 | C=C1C(=O)[C@]23[C@H](O)[C@H]1CC[C@H]2[C@]12[C@H](O)CCC(C)(C)[C@H]1[C@H](O)[C@]3(O)O[C@@H]2O [HEBEIRUBESCENSINS G] | 5.28 | < 5.00 | < 5.00
14 | C=C1[C@@H](OC(C)=O)[C@]23[C@H](O)[C@H]1CC[C@H]2[C@]12CCCC(C)(C)[C@H]1[C@H](OC(C)=O)[C@]3(O)OC2 [RABDOTERNIN C] | < 5.00 | < 5.00 | < 5.00
15 | C=C1C(=O)[C@]23[C@H](O)[C@H]1C[C@H](O)[C@H]2[C@]12CCCC(C)(C)[C@H]1[C@H](O)[C@]3(O)O[C@@H]2OC [XEROPHILUSIN XI] | < 5.00 | < 5.00 | < 5.00
16 | C=C1C(=O)[C@]23[C@H](O)[C@H]1CC[C@H]2[C@]12CCC[C@@](C)(COC(C)=O)[C@H]1[C@H](O)[C@]3(O)OC2 [LONGIKAURIN B] | 5.80 | 6.31 | 5.92

Row | Structure (SMILES) | pIC50 [1] | pIC50 [2] | pIC50 [3]
17 | C=C1C(=O)[C@]23[C@H](O)[C@H]1CC[C@H]2[C@]12CCCC(C)(C)[C@H]1[C@H](O)[C@]3(O)OC2=O [XEROPHILUSIN N] | 5.92 | 5.32 | < 5.00
18 | C=C1C(=O)[C@]23C[C@H]1C[C@@H](O)[C@H]2[C@]12CCC[C@@](C)(COC(C)=O)[C@H]1[C@H](O)[C@]3(O)OC2 [LONGIKAURIN D] | 6.25 | 6.47 | 6.25
19 | C=C1C(=O)[C@]23C[C@H]1CC[C@H]2[C@@]12CO[C@@]3(O)[C@@H](O)[C@@H]1C(C)(C)CC[C@H]2O [XEROPHILUSIN I] | 5.12 | 5.21 | 5.40
20 | C=C1C(=O)[C@]23C[C@H]1CC[C@H]2[C@@]12CO[C@@]3(O)[C@@H](O)[C@@H]1[C@](C)(COC(C)=O)CC[C@H]2O [XEROPHILUSIN H] | < 5.00 | < 5.00 | < 5.00
21 | C=C1C(=O)[C@@]23[C@@H]4O[C@H]5O[C@@]2(O)[C@@H](O)[C@@H]2C(C)(C)CCC[C@]52[C@@H]3[C@@H](O)C[C@@H]14 [MACROCALIN B] | < 5.00 | < 5.00 | < 5.00
22 | C=C1C(=O)[C@]23[C@H](O)[C@H]1CC[C@H]2[C@@]12C(O)O[C@@]3(O)[C@@H](O)[C@@H]1C(C)(C)CC[C@H]2O (stereo not given in full) [HEBEIRUBESCENSINS H] | 5.28 | < 5.00 | < 5.00
23 | C=C1C(=O)[C@]23C[C@H]1C[C@@H](O)[C@@H]2[C@@]1(CCC[C@@](C)(COC(C)=O)[C@H]1C=O)COC3=O [TRICHORABDAL B] | < 5.00 | < 5.00 | < 5.00
24 | C=C1C(=O)[C@]23[C@H](O)[C@H]1C[C@H](OC(C)=O)[C@H]2[C@]12CCCC(C)(C)[C@H]1C(=O)[C@]3(O)[C@H]2O [XEROPHILUSIN F] | 5.37 | < 5.00 | 5.31
25 | C=C1C(=O)[C@]23[C@H](O)[C@H]1C[C@H](O)[C@H]2[C@]12CCCC(C)(C)[C@H]1[C@H](O)[C@]3(O)OC2 [ROSTHORIN A] | 6.48 | 5.27 | 5.19
26 | C=C1[C@@H](O)[C@]23[C@H](O)[C@H]1CC[C@H]2[C@@]12CO[C@@]3(O)[C@@H](O)[C@@H]1[C@](C)(CO)CC[C@H]2O [XEROPHILUSIN V] | < 5.00 | < 5.00 | < 5.00
27 | C=C1C(=O)[C@@]23[C@@H]4O[C@H]5O[C@@]2(O)[C@@H](O)[C@@H]2C(C)(C)CCC[C@]52[C@@H]3CC[C@@H]14 [XEROPHILUSIN B] | 5.39 | 6.40 | 5.41
28 | C=C1C(=O)[C@]23[C@H](O)[C@H]1C[C@H](O)[C@H]2[C@]12CCCC(C)(C)[C@H]1C(=O)[C@]3(O)[C@H]2O [PHYLLOSTACHYSIN A] | 5.18 | 5.52 | –
29 | C=C1C(=O)[C@@]23C(=O)[C@@H](O)[C@@H]4C(C)(C)CCC[C@@]4(C=O)[C@@H]2[C@@H](O)C[C@@H]1[C@H]3O [XEROPHILUSIN II] | 6.00 | < 5.00 | 5.35
30 | C=C1C(=O)[C@]23[C@H](O)[C@H]1C[C@H](O)[C@H]2[C@]1(C=O)CCCC(C)(C)[C@H]1C(=O)[C@@H]3O [XEROPHILUSINE I] | 7.40 | 5.55 | 6.72
31 | C=C1C(=O)[C@]23[C@H](O)[C@H]1CC[C@H]2[C@@]12C(OC)O[C@@]3(O)[C@@H](O)[C@@H]1C(C)(C)CC[C@H]2O (stereo not given in full) [RABDOTERNIN E] | 5.62 | < 5.00 | < 5.00
32 | C=C1[C@@H](O)[C@]23[C@H](O)[C@H]1C[C@H](O)[C@H]2[C@]12CCCC(C)(C)[C@H]1[C@H](OC(C)=O)[C@]3(O)OC2 [RABDOTERNIN D] | < 5.00 | < 5.00 | < 5.00
